Experiments:
[1] = Compound was evaluated for the toxicity in mice; assay type: organism-based; settings: mouse, in vivo
Mus musculus [2] = assay: Compound was evaluated for the percent reduction of carrageenan induced edema in mice at dose of 30 mg/kg; assay type: functional
Mus musculus [3] = assay: Compound was evaluated for the percent reduction of carrageenan induced edema in mice at dose of 200 mg/kg; assay type: functional
Mus musculus [4] = assay: Compound was evaluated for the percent reduction of carrageenan induced edema in mice at dose of 75 mg/kg; assay type: functional
Mus musculus [5] = species: Mus musculus; assay: Neurotoxic dose that causes minimal recognizable neurotoxicity in 50% of animals tested; assay type: functional
In short: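 Mice dosed orally or intraperitoneally; neurotoxicity scored on five end points, including a positional sense test in which a hind leg lowered over a table edge should be quickly lifted back to a normal position. NTD50 is the dose giving minimal recognizable neurotoxicity in 50% of animals tested.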

Mus musculus [6] = species: Mus musculus; assay: Dose giving one-half of average maximal [40%] response in carrageenan assay; assay type: functional
Mus musculus [7] = assay: Percent analgesia in phenylquinone writhing assay at 10 mg/kg; assay type: functional
In short: (§1)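 Groups of 10 male mice were dosed orally with compound dissolved or suspended in 0.25% methylcellulose (0.25 mL per mouse). After the designated interval they were challenged ip with 0.25 mL of 0.02% phenylquinone in aqueous ethanol (95:5). Read-out is the percentage of mice protected from writhing.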

Mus musculus [8] = assay: Percent analgesia in phenylquinone writhing assay at 30 mg/kg; assay type: functional; in short: as §1
[9] = Ulcerogenic dose that produced gastric lesions, ulcers and/or hemorrhage in 50% of the animals tested; assay type: ADME, organism-based, Stomach; settings: rat, in vivo; read-out: UD50 (the source's name)
In short: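 Ten male Sprague–Dawley rats (ca. 160 g) were fasted 24 h with water available, then dosed po with compound or vehicle. At 4 h they were killed with CO2, and stomachs were opened along the greater curvature. A nonbiased observer scored ulcers, pitting or hemorrhagic spots. UD50 (lesions in 50% of animals) was determined by Litchfield–Wilcoxon.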

Mus musculus [10] = assay: Percent analgesia in phenylquinone writhing assay at 100 mg/kg; assay type: functional; in short: as §1
Mus musculus [11] = species: Mus musculus; assay: Dose giving one-half of average maximal [40%] response in phenylquinone writhing assay; assay type: functional
Mus musculus [12] = assay: Compound was evaluated for the percent reduction of carrageenan induced edema in mice at dose of 40 mg/kg; assay type: functional

CC1=C(C(=O)Nc2c(Br)cccc2Br)SC2=NCCN21 showed an LD50 [1] of 40 mg/kg and a Reduction (Mus musculus [2]) of 0%.

CC1(C)CN2C(CS(=O)(=O)c3ccccc3)=CSC2=N1 showed a Reduction (Mus musculus [3]) of 5%.

CCOC(=O)C1(O)CSC2=NC3CCCCC3N21 (stereo not drawn) gave a Reduction (Mus musculus [3]) of 3%.

For CC1=C(C(=O)Nc2c(Cl)cccc2Cl)SC2=NCCN21, the LD50 [1] was 60 mg/kg.

CC1=C(C(=O)Nc2ccccc2F)SC2=NCCN21 gave an LD50 [1] of 100 mg/kg and a Reduction (Mus musculus [4]) of 15%.

Work on CC1=C(C(=O)N2C(C)CCC2C)SC2=NCCN21 (stereo not drawn) yielded a Reduction (Mus musculus [3]) of 20% and an LD50 [1] of 240 mg/kg.

With Cc1ccc(C(=O)c2ccc(CC(=O)O)n2C)cc1 [TOLMETIN] the NTD50 (Mus musculus [5]) was over 1000 mg/kg, the ED50 (Mus musculus [6]) was 20 mg/kg and the Analgesia (Mus musculus [7]) was 40%. The Analgesia (Mus musculus [8]) was 60%, the TD50 [9] was 63 mg/kg and the Analgesia (Mus musculus [10]) was 80%. The ED50 (Mus musculus [11]) was 22 mg/kg.

Compound CC1=C(C(=O)Nc2c(C)cc(C)cc2C)SC2=NCCN21 has an LD50 [1] of 60 mg/kg and a Reduction (Mus musculus [12]) of 11%.

Reference: ChEMBL document CHEMBL1121836, “Effect of structural change on acute toxicity and antiinflammatory activity in a series of imidazothiazoles and thiazolobenzimidazoles” (J Med Chem, 1981)
